STAT1 blocker – STAT1 signaling inhibition. 200,000 tested, 0.35% active. NIH 3T3 STAT1-luciferase reporter, IFN-gamma, luminescence. inhibition, % at 5.5 µM. AID 920;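 active = inhibition above a set limit, the mean inhibition across all tested compounds plus 3 SD, cut at about 34% in these data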
STAT1 activator – increases IFN-gamma driven STAT1 reporter signal | NIH 3T3 STAT1-luciferase reporter, luminescence; 100% = IFN-gamma alone, no compound | activation (% of control), % at 5.5 µM | 200,000 tested, 2.6% active;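 active = activation above the screen-wide mean activation plus 3 SD, cut at about 130% in these data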
STAT3 activator – activators of IL-6 induced STAT3 signaling; U3A cells, IL-6 STAT3-luciferase reporter, luminescence; 100% = signal with IL-6 EC80 alone; activation (% of control), % at 5.6 µM; 190,000 tested, 0.91% active;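 active = activation above the screen-wide mean of compound activation plus 3 SD, cut at about 130% in these data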
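Assay system – human STAT1-deficient U3A cells with stable STAT3-luciferase reporter · Also added – IL-6 (33 ng/mL) · Schedule – compound 1 h, then IL-6 6 h at 37 °C · Technique – reporter luminescence signal · Evaluation – % activation versus median of IL-6-stimulated wells · Benchmarks – IL-6-only wells as 100% reference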
FLuc inh counter – counter-screen for luciferase assay inhibitors: firefly luciferase inhibition; P08659; ATPLite firefly luciferase biochemical luminescence, 10 min; inhibition, % at 10 µM; 200,000 tested, 1.5% active; AID 1006;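 active = inhibition above about 50% when tested at 10 µM, limit read from the data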
Target sequence (P08659 whole entry, looked up): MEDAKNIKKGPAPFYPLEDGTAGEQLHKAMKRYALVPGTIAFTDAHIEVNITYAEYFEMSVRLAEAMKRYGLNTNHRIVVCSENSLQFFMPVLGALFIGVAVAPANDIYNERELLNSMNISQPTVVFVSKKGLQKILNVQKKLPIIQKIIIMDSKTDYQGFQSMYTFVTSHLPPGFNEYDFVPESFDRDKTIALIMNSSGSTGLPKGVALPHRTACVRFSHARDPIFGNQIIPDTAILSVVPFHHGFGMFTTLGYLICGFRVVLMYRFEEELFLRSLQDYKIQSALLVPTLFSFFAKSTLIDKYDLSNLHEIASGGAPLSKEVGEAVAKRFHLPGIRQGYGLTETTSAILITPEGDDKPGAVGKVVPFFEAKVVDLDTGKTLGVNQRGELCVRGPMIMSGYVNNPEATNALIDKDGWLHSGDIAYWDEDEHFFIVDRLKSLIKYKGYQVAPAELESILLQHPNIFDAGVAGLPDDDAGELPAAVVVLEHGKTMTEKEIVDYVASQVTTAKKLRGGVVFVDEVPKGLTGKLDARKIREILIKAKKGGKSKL
STAT3 inh – inhibitors of IL-6 induced STAT3 signaling. U3A cells, IL-6 STAT3-luciferase reporter, luminescence; host cell line lacks STAT1. inhibition, % at 5.5 µM. 190,000 tested, 0.89% active. AID 862;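 active = inhibition above the mean inhibition across all screened compounds plus 3 SD, cut at about 44% in these data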
FLuc act counter – firefly luciferase counter-screen for stimulation assays; activation factor at 10 µM; ATPlite luciferase biochemical, luminescence, 10 min; 0 = ATP-free wells, 1 = DMSO control; 200,000 tested, under 10 active; P08659;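 active = luciferase activation factor, scaled between plate controls, of at least 2 with compound at 10 µM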
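test system = cell-free luciferase reagent | medium = PBS as buffer for the ATP substrate | dosing = test compounds dosed from 2 mM stocks in 100% DMSO | incubation = 10 min at ambient temperature | detection = luminescence measurement of luciferase light output | benchmarks = low control with PBS replacing ATP, high control enzyme plus ATP without compound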
Each line names hits and unclear results; the compound was inactive in the other large screens. In the library only some 4.9% were active in any assay of this set; here they are far more common.

COc1ccc(NC(=O)C(C)N2c3cccc4cccc(c34)S2(=O)=O)cc1 (stereo not given)	none
O=C(CSc1cccc[n+]1[O-])c1cc(Cl)ccc1Cl	none
CCOC(=O)c1cc(-c2ccc3c(c2)OCCO3)n[nH]1	FLuc inh counter 60
CCOc1ccc(NC(=O)c2ccccn2)cc1	STAT1 blocker 59.2, FLuc inh counter 95.5, STAT3 inh 98.1
CCc1ccc(NC(=S)/N=C(\N)Nc2nc(C)c3cc(CC)ccc3n2)cc1	none
Nc1nnc(-c2ccc(F)cc2)s1	none
Cn1cc(C(=O)NCc2cccs2)c(=O)c2cc(S(=O)(=O)N3CCCC3)ccc21	none
COc1ccc(-c2[nH]ncc2CNCC(C)(C)N2CCOCC2)cc1F	none
C/C(=N\NC(=O)c1c(C)nc2ccccn12)c1ccco1	STAT1 activator 134
CN(C)c1ccc(C(=O)OCC(=O)N2CCOCC2)cc1	none
CC(=O)OCC(=O)Nc1ccc([N+](=O)[O-])cc1Cl	none
Cc1cc(/C=C(/C#N)c2nc3ccccc3[nH]2)c(C)n1-c1cccc([N+](=O)[O-])c1	none
O=C(Nc1ccc2c(c1)OCCO2)c1cnc2n(c1=O)CCS2	STAT1 activator 142
Cc1cccc(-n2cc(CNCCN3CCOC3=O)c(-c3cccc(F)c3)n2)c1	none
O=C(/C=C/c1ccc([N+](=O)[O-])cc1)NCc1ccccn1	none
c1ccc(Nc2nc3ccccc3o2)cc1	STAT1 activator 137, FLuc inh counter 58
COc1ccc(CC(=O)OCC(=O)c2ccc(OC)cc2)cc1	none
COc1ccc(OCC(=O)N/N=C(\C)c2cc3ccccc3o2)cc1	FLuc inh counter 81.4
Nc1nc(-c2ccccc2)cn1N	none
Cc1ccc(-n2nnc(-c3nccn3C)n2)cc1	FLuc inh counter 88.1 (no result: STAT3 activator, STAT3 inh)
Cc1cnc(NC(=O)CSc2nnc(-c3ccccc3)o2)s1	STAT1 activator 129
CC(=O)c1ccc2c(c1)Cc1cc(C(C)=O)ccc1-2	STAT1 activator 146
c1ccc(-n2nnnc2SCc2cn3ccccc3n2)cc1	none
C=CCn1c(SC(C)C#N)nc2sc(CC)cc2c1=O (stereo not given)	none
COc1ccc(-n2c(C)cc(/C=N/Nc3nnc(C)n3N)c2C)cc1	STAT1 activator 131
CCOC(=O)N1CCC2(CC1)CC(=O)c1c(ccc3oc(C(=O)O)c(C)c13)O2	none
COc1cccc(C2c3[nH]c4ccccc4c3CCN2Cc2cccn2-c2ncccn2)c1 (stereo not given)	STAT3 activator 133.2
Cc1ccc(SCc2cn3cccnc3n2)cc1	none
Cc1cccc(/C=N/Nc2ccc3ccccc3n2)c1	STAT1 blocker 90, FLuc inh counter 91, STAT3 inh 102
COc1cccc(C(=O)Nc2ccccc2)c1	none
O=c1c2c(nc3cc(-c4ccccc4)[nH]n13)CCS2	FLuc inh counter 60.3
NC(=O)COc1ccc2oc(-c3ccccc3)cc(=O)c2c1	FLuc inh counter 56
CCOC(=O)C1(Cc2cccc(OC)c2)CCN(Cc2cccn2-c2ccccn2)CC1	none
O=C1CN(S(=O)(=O)c2cc(Cl)ccc2Cl)CCN1	none
COc1ccccc1Cn1c(/C=C/c2ccccc2)nc2ccccc21	none
CCc1ccc(NC(=S)N2CCCCCCC2)cc1	FLuc inh counter 54
COc1ccc(-c2noc(-c3ccc(Cl)cc3)n2)cc1	none
CCOc1cc(C(=O)Nc2cc(C)ccn2)cc(OCC)c1OCC	none
CSCCC(NS(=O)(=O)c1ccc(Cl)c(Cl)c1)C(=O)O (stereo not given)	none
COc1ccc(C(=O)OCc2csc(C)n2)c(O)c1	STAT1 activator 139
O=C(O)CSCC(=O)Nc1ccc(Cl)cc1C(F)(F)F	none
CC(C)(C)c1ccc(-c2nnc(N)s2)cc1	STAT1 activator 132, FLuc inh counter 87
COc1ccccc1Nc1nc2nonc2[nH]c1=O	none
C/C(CC(=O)Nc1ccc(N(C)C)cc1)=N\NC(=O)c1cnccn1	none
Cc1nc(-c2ccc(NC(=O)CC(C)C)cc2)cs1	STAT1 activator 129.3, FLuc inh counter 67.8
CCOc1ccc(-n2c(SCC(N)=O)nc3c([nH]c4ccccc43)c2=O)cc1	STAT3 activator 134
Cc1nc(C(C)NC(=O)CCc2nnc(CCCc3ccccc3)o2)c(C)s1 (stereo not given)	STAT1 activator 149
O=C(C1=C[C@@H](C2CC2)C[C@@H](OCc2ccc(CO)cc2)O1)N1CCN(Cc2ccccc2)CC1	none (no result: STAT3 activator, STAT3 inh)
CC(C)CC(NC(=O)c1ccc(Cl)cc1)C(=O)OCc1cc([N+](=O)[O-])cc2c1OCOC2 (stereo not given)	none
CN(C)c1ccc(C2=NOC(CN3C(=O)c4ccccc4S3(=O)=O)C2)cc1 (stereo not given)	STAT1 activator 147
Cc1cnc(C(=O)Nc2nnc(C(C)C)s2)cn1	STAT1 activator 131
CC/C(=N\O)c1c(O)c2c(n(-c3ccccc3)c1=O)CCCC2	none
CCc1nnc(NC(=O)CSc2ccc(-c3ccc(C)cc3)nn2)s1	FLuc inh counter 55.2
CC(C)c1nnc(NC(=O)c2cccs2)s1	STAT1 activator 129
Clc1nc(-c2ccccc2)cc(-c2ccccc2)n1	none
COc1ccc(-c2cc(C(=O)O)c3ccccc3n2)c(OC)c1	none
Cc1cc(C(=O)Nc2c[nH]c(=O)[nH]c2=O)ccc1[N+](=O)[O-]	none
Cc1ccccc1-c1oc(C)c(C)[n+]1[O-]	none
CCc1nnc(NC(=O)CSc2ccc(-c3nc4ccc(C)cc4[nH]3)cn2)s1	FLuc inh counter 58.0
Cc1c(-c2ccccc2)n[nH]c1C(=O)NN	none
CCOc1ccc(-c2ccc(SC)nn2)cc1	STAT1 blocker 80.7, FLuc inh counter 96.3, STAT3 inh 110.1
COc1cccc(NC(=O)c2cccc(OC)c2OC)c1	STAT1 activator 136
Brc1ccccc1-n1nnc(-c2ccnc3ccccc23)n1	none (no result: STAT3 activator, STAT3 inh)
COC(=O)Cc1ccc(NC(=S)N2CCCCC2C)cc1 (stereo not given)	FLuc inh counter 83
CCCc1cc(=O)[nH]c(SCc2cc(C(=O)OC)c(C)o2)n1	none
O=C(NNC(=O)c1ccccc1Br)c1ccc(Cl)cc1	none
O=C(Cn1cnc2cc([N+](=O)[O-])ccc2c1=O)NC(c1ccccc1)c1ccccc1	none
CC(C)(C)OC(=O)C(Cc1ccc(OC(C)(C)C)cc1)NC(=O)CNC(=O)OCc1ccccc1 (stereo not given)	none
Cc1ccc(S(=O)(=O)N(C)C)cc1NC(=O)CSc1ncc(C(F)(F)F)cc1Cl	none
Cc1ccsc1C(=O)NNC(=O)C1CCCCC1C(=O)O (stereo not given)	STAT1 activator 129
CC1CCCCC12NC(=O)N(CC(=O)NC(=O)Nc1ccc3c(c1)OCCO3)C2=O (stereo not given)	STAT1 activator 131.7
COc1cc(CC(NC(C)=O)C(=O)NC2CCN(c3c4c(nc5ncnn35)CCC4)CC2)cc(OC)c1 (stereo not given)	none
COCCn1c(C)cc(C2=NNC(=Nc3ccc(Cl)cc3Cl)SC2)c1C	none
CC(C)Sc1nc(N)nc(-c2cccs2)c1C#N	STAT1 activator 134

Source: PubChem
